From ChEMBL document CHEMBL2434871, “Discovery of a potent dual EGFR/HER-2 inhibitor L-2 (selatinib) for the treatment of cancer” (Eur J Med Chem, 2013)

What was measured:
[1] = system: Rattus norvegicus; experiment: Elimination half life in Wistar rat at 100 mg/kg, po assessed as lapatinib; type: ADME, organism-based; design: dose 100 mg/kg, route oral; conditions: in vivo
Summary of the method: (§1)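 Male Wistar rats (220 ± 10 g), n = 4 per group, given the tosylate salt orally by gavage at 100 mg/kg, suspended in 0.5% sodium carboxymethylcellulose. Blood was sampled at 0.25 to 24 h. Parent compound and the lapatinib metabolite were extracted by C18 solid-phase extraction and analysed by LC/MSn.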

[2] = Elimination half life in Wistar rat at 100 mg/kg, po; type: ADME, organism-based; design: dose 100 mg/kg, route oral; conditions: in vivo, read-out: beta t1/2 (converted); summary of the method: as §1
[3] = system: Rattus norvegicus; experiment: Mean residence time in Wistar rat at 100 mg/kg, po assessed as lapatinib; type: ADME, organism-based; design: dose 100 mg/kg, route oral; conditions: in vivo; summary of the method: as §1
[4] = Mean residence time in Wistar rat at 100 mg/kg, po; type: ADME, organism-based; design: dose 100 mg/kg, route oral; conditions: in vivo; summary of the method: as §1
[5] = system: Rattus norvegicus; experiment: AUC (0 to infinity) in Wistar rat at 100 mg/kg, po assessed as lapatinib; type: ADME, organism-based, Plasma; design: time infinity, dose 100 mg/kg, route oral; conditions: in vivo; summary of the method: as §1
[6] = AUC (0 to infinity) in Wistar rat at 100 mg/kg, po; type: ADME, organism-based; design: time infinity, dose 100 mg/kg, route oral; conditions: plasma; summary of the method: as §1
[7] = system: Rattus norvegicus; experiment: AUC (0 to t) in Wistar rat at 100 mg/kg, po assessed as lapatinib; type: ADME, organism-based, Plasma; design: dose 100 mg/kg, route oral; conditions: in vivo; summary of the method: as §1
[8] = AUC (0 to t) in Wistar rat at 100 mg/kg, po; type: ADME, organism-based; design: dose 100 mg/kg, route oral; conditions: plasma; summary of the method: as §1
[9] = system: Rattus norvegicus; experiment: Cmax in Wistar rat at 100 mg/kg, po assessed as lapatinib; type: ADME, organism-based; design: dose 100 mg/kg, route oral; conditions: in vivo; summary of the method: as §1
[10] = Cmax in Wistar rat at 100 mg/kg, po; type: ADME, organism-based; design: dose 100 mg/kg, route oral; conditions: in vivo; summary of the method: as §1
[11] = system: Rattus norvegicus; experiment: Tmax in Wistar rat at 100 mg/kg, po assessed as lapatinib; type: ADME, organism-based; design: dose 100 mg/kg, route oral; conditions: in vivo; summary of the method: as §1
[12] = Tmax in Wistar rat at 100 mg/kg, po; type: ADME, organism-based; design: dose 100 mg/kg, route oral; conditions: in vivo; summary of the method: as §1
[13] = system: NCI-N87; experiment: Antitumor activity against human NCI-N87 cells xenografted in BALB/c athymic mouse assessed as tumor regression at 200 mg/kg, po qd after 28 days relative to vehicle-treated control; type: functional; conditions: NCI-N87, 672 h, read-out: TGI
Summary of the method: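 Female BALB/c athymic mice, 4–6 weeks old, received 2 × 10⁶ NCI-N87 or SK-OV-3 cells s.c. in the right flank. At a tumor volume of 100–300 mm³ they were randomized (control n = 10, treated n = 6). Tosylate salt was given at 200 mg/kg qd by oral gavage, and controls received vehicle. Tumor volume was taken as length × width²/2 by caliper. Inhibition = (1 − T/C) × 100% on mean relative tumor volume (RTV). Two-tailed t test.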

[14] = system: Mus musculus; experiment: Toxicity in BALB/c athymic mouse xenografted with human SKOV3 cells assessed as bloody stool at 200 mg/kg, po qd after 4 days; type: organism-based, SK-OV-3; design: dose 200 mg/kg, route oral; conditions: in vivo, 96 h
[15] = system: Mus musculus; experiment: Toxicity in BALB/c athymic mouse xenografted with human NCI-N87 cells assessed as bloody stool at 200 mg/kg, po qd after 4 days; type: organism-based; design: dose 200 mg/kg, route oral; conditions: in vivo, 96 h
[16] = system: Mus musculus; experiment: Toxicity in BALB/c athymic mouse xenografted with human SKOV3 cells assessed as hematuria at 200 mg/kg, po qd after 4 days; type: organism-based, SK-OV-3; design: dose 200 mg/kg, route oral; conditions: in vivo, 96 h
[17] = system: Mus musculus; experiment: Toxicity in BALB/c athymic mouse xenografted with human NCI-N87 cells assessed as hematuria at 200 mg/kg, po qd after 4 days; type: organism-based; design: dose 200 mg/kg, route oral; conditions: in vivo, 96 h
[18] = system: Mus musculus; experiment: Toxicity in BALB/c athymic mouse xenografted with human SKOV3 cells assessed as weight loss at 200 mg/kg, po qd after 4 days; type: organism-based, SK-OV-3; design: dose 200 mg/kg, route oral; conditions: in vivo, 96 h
[19] = system: Mus musculus; experiment: Toxicity in BALB/c athymic mouse xenografted with human NCI-N87 cells assessed as weight loss at 200 mg/kg, po qd after 4 days; type: organism-based; design: dose 200 mg/kg, route oral; conditions: in vivo, 96 h
[20] = system: BT-474; experiment: Cytotoxicity against human BT474 cells after 72 hrs by SRB assay; type: functional, cell-based; conditions: BT-474, 72 h
[21] = system: NCI-N87; experiment: Cytotoxicity against human NCI-N87 cells after 72 hrs by SRB assay; type: functional, cell-based; conditions: NCI-N87, 72 h
[22] = molecular target: Receptor tyrosine-protein kinase erbB-2 (Homo sapiens, UniProt P04626); experiment: Inhibition of HER-2 (unknown origin) using poly-(Glu4-Tyr) as substrate after 1 hr by ELISA-based spectrophotometry
Chain of Receptor tyrosine-protein kinase erbB-2 (P04626 whole entry): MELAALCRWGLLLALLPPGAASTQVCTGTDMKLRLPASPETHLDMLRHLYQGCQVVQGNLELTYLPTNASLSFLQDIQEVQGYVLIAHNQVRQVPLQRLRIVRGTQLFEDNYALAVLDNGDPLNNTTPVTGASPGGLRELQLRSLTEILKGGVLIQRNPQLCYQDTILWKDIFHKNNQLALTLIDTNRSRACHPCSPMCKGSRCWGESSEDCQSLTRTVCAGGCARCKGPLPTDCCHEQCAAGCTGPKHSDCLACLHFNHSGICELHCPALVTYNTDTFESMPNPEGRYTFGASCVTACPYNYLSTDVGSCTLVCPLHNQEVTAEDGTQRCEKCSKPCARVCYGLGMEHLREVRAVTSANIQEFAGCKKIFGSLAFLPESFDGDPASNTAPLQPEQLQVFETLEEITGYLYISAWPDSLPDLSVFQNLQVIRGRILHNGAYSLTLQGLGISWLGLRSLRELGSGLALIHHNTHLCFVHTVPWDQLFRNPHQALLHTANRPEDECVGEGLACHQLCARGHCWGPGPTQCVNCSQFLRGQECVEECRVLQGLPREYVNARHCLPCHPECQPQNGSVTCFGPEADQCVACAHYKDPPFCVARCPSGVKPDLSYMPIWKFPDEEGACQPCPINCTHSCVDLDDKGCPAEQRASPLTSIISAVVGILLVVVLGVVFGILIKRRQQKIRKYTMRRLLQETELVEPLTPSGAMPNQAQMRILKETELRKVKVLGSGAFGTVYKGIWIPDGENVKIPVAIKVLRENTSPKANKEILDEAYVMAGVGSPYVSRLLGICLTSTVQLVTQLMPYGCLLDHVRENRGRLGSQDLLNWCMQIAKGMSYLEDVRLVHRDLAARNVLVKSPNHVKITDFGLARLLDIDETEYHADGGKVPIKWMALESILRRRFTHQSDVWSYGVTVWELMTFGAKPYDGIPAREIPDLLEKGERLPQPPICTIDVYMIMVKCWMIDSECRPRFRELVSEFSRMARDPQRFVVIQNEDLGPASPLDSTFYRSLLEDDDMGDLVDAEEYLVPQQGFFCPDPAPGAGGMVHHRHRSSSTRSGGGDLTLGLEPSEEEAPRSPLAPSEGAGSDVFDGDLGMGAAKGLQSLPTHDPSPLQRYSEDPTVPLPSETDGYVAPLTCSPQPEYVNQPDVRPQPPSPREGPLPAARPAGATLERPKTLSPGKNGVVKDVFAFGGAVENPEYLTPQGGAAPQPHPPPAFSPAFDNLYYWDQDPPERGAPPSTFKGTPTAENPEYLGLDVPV
Summary of the method: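 ELISA on plates pre-coated with poly(Glu,Tyr 4:1) substrate. Serially diluted compounds plus ATP were added in 50 mM HEPES pH 7.4 containing 20 mM MgCl₂, 0.2 mM MnCl₂, 0.1 mM Na₃VO₄ and 1 mM DTT. Phosphotyrosine was detected with anti-phosphotyrosine antibody PY99 (1:500), then HRP anti-mouse IgG, then o-phenylenediamine/H₂O₂ at pH 5.5.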

[23] = molecular target: Epidermal growth factor receptor (Homo sapiens, UniProt P00533); experiment: Inhibition of EGFR (unknown origin) using poly-(Glu4-Tyr) as substrate after 1 hr by ELISA-based spectrophotometry
Chain of Epidermal growth factor receptor (P00533 whole entry): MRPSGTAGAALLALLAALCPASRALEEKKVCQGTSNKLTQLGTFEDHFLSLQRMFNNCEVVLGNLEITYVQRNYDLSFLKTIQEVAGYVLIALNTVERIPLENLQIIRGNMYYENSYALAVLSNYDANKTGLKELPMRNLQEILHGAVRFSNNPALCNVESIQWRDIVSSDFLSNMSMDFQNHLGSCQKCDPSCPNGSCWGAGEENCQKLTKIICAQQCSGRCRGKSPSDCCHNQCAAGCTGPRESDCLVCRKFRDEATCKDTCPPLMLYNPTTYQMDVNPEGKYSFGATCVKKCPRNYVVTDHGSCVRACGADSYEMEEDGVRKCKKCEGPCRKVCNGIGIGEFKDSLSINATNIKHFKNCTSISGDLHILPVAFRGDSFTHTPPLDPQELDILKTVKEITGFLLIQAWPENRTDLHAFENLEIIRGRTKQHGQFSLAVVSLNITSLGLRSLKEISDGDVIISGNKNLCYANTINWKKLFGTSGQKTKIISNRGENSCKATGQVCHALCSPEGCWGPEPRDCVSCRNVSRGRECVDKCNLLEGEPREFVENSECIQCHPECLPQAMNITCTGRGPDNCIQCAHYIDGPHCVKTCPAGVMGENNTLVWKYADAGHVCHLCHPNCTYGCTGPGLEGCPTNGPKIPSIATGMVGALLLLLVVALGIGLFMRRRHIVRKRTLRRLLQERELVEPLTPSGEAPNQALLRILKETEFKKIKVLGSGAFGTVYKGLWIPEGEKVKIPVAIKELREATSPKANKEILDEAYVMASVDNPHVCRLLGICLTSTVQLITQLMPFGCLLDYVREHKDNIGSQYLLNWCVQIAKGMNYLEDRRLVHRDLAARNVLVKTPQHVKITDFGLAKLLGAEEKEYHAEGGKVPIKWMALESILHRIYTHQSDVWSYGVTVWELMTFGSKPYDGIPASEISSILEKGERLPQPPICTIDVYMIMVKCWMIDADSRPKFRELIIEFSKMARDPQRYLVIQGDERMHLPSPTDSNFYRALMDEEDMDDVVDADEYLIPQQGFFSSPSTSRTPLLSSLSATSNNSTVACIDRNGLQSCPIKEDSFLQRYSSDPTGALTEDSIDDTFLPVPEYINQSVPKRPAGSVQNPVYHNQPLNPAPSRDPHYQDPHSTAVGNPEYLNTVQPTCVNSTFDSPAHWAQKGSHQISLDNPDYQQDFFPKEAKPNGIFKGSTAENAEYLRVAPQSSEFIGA

[24] = Aqueous solubility of the compound at 25 degC by shake-flask method; type: physicochemical; conditions: unbuffered water
[25] = system: SK-OV-3; experiment: Antitumor activity against human SKOV3 cells xenografted in BALB/c athymic mouse assessed as tumor regression at 200 mg/kg, po qd after 21 days relative to vehicle-treated control; conditions: SK-OV-3, po, 504 h, read-out: TGI
[26] = system: Mus musculus; experiment: Toxicity in BALB/c athymic mouse xenografted with human SKOV3 cells assessed as death at 200 mg/kg, po qd after 4 days; type: organism-based, SK-OV-3; design: dose 200 mg/kg, route oral; conditions: in vivo, 96 h
Summary of the method: (§2)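 Female BALB/c athymic mice, 4-6 weeks old and pathogen-free, were housed under sterile conditions. NCI-N87 or SK-OV-3 cells (2 × 10⁶) were implanted s.c. in the right flank. At tumor volumes of 100-300 mm³, mice were randomized to vehicle control (n = 10) or treatment (n = 6). Treatment was the tosylate salt at 200 mg/kg by oral gavage once daily. Mice were monitored for clinical signs, body weight and death.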

[27] = system: Mus musculus; experiment: Toxicity in BALB/c athymic mouse xenografted with human NCI-N87 cells assessed as death at 200 mg/kg, po qd after 4 days; type: organism-based; design: dose 200 mg/kg, route oral; conditions: in vivo, 96 h; summary of the method: as §2
[28] = system: Mus musculus; experiment: Toxicity in BALB/c athymic mouse xenografted with human SKOV3 cells assessed as scruffy skin at 200 mg/kg, po qd; type: organism-based, SK-OV-3; design: dose 200 mg/kg, route oral; conditions: in vivo
[29] = system: Mus musculus; experiment: Toxicity in BALB/c athymic mouse xenografted with human NCI-N87 cells assessed as scruffy skin at 200 mg/kg, po qd; type: organism-based; design: dose 200 mg/kg, route oral; conditions: in vivo
[30] = system: Mus musculus; experiment: Toxicity in BALB/c athymic mouse xenografted with human SKOV3 cells assessed as diarrhea at 200 mg/kg, po qd; type: organism-based, SK-OV-3; design: dose 200 mg/kg, route oral; conditions: in vivo
[31] = system: Mus musculus; experiment: Toxicity in BALB/c athymic mouse xenografted with human NCI-N87 cells assessed as diarrhea at 200 mg/kg, po qd; type: organism-based; design: dose 200 mg/kg, route oral; conditions: in vivo
[32] = system: Mus musculus; experiment: Toxicity in BALB/c athymic mouse xenografted with human SKOV3 cells assessed as lethargic condition at 200 mg/kg, po qd; type: organism-based, SK-OV-3; design: dose 200 mg/kg, route oral; conditions: in vivo
[33] = system: Mus musculus; experiment: Toxicity in BALB/c athymic mouse xenografted with human NCI-N87 cells assessed as lethargic condition at 200 mg/kg, po qd; type: organism-based; design: dose 200 mg/kg, route oral; conditions: in vivo

Compound | beta t1/2 [1] [h] | half-life [2] [h] | MRT [3] [h] | MRT [4] [h] | AUC [5] [ng·h/mL] | AUC(0-inf) [6] [ng·h/mL] | AUCt [7] [ng·h/mL] | AUC(0-t) [8] [ng·h/mL] | Cmax [9] [ng/mL] | Cmax [10] [ng/mL] | Tmax [11] [h] | Tmax [12] [h] | inhibition in vivo at 200 mg/kg [13] [%] | Activity [16] | Activity [17] | Activity [18] | IC50 [20] [nM] | IC50 [21] [nM] | IC50 [22] [nM] | IC50 [23] [nM] | further results
CSCCNCc1ccc(-c2ccc3ncnc(Nc4ccc(OCc5cccc(F)c5)c(Cl)c4)c3c2)o1.Cc1ccc(S(=O)(=O)O)cc1 | 4.18 | 4.43 | 8.34 | 8.19 | 2058 | 8130 | 1994 | 7890 | 242 | 854 | 3 | 3 | 84.7 | Non-toxic | Non-toxic | Non-toxic | 35.1 | 47.3 | 18.3 | 25.1 | Activity [14]: Non-toxic; Activity [15]: Non-toxic; Activity [19]: Non-toxic; solubility [24]: 3 µg/mL; inhibition in vivo at 200 mg/kg [25]: 74.6%
Cc1ccc(S(=O)(=O)O)cc1.Fc1cccc(COc2ccc(Nc3ncnc4ccc(-c5ccc(CN6CCNCC6)o5)cc34)cc2Cl)c1 |  |  |  |  |  |  |  |  |  |  |  |  |  | Toxic | Toxic | Toxic | 41.9 | 29.2 | 12.3 |  | Activity [26]: Toxic; Activity [27]: Toxic; Activity [19]: Toxic; Activity [28]: Toxic; Activity [29]: Toxic; Activity [30]: Toxic; Activity [31]: Toxic; Activity [32]: Toxic; Activity [33]: Toxic
CS(=O)(=O)CCNCc1ccc(-c2ccc3ncnc(Nc4ccc(OCc5cccc(F)c5)c(Cl)c4)c3c2)o1.Cc1ccc(S(=O)(=O)O)cc1.Cc1ccc(S(=O)(=O)O)cc1.O [LAPATINIB DITOSYLATE] |  | 1.91 |  | 5.52 |  | 26900 |  | 26900 |  | 3900 |  | 2.5 | 89.7 |  |  |  | 37.4 | 46.2 |  |  | solubility [24]: 7 µg/mL; inhibition in vivo at 200 mg/kg [25]: 78.8%
C[S+]([O-])CCNCc1ccc(-c2ccc3ncnc(Nc4ccc(OCc5cccc(F)c5)c(Cl)c4)c3c2)o1.Cc1ccc(S(=O)(=O)O)cc1 (configuration not stated) | 2.64 | 2.32 | 5.88 | 5.38 | 4309 | 53200 | 4295 | 50300 | 645 | 8880 | 4.5 | 3.5 |  |  |  |  |  |  |  |  | 
CN1CCN(Cc2ccc(-c3ccc4ncnc(Nc5ccc(OCc6cccc(F)c6)c(Cl)c5)c4c3)o2)CC1 |  |  |  |  |  |  |  |  |  |  |  |  |  |  |  |  |  |  | 23.7 | 12.5 | 
CS(=O)(=O)NCCNCc1ccc(-c2ccc3ncnc(Nc4ccc(OCc5cccc(F)c5)c(Cl)c4)c3c2)o1 |  |  |  |  |  |  |  |  |  |  |  |  |  |  |  |  |  |  | 15.9 | 18.7 | 
